Source: the EternaBench riboswitch data

Test system: MS2 coat protein
Assay: apparent Kd, MS2 coat protein; higher = weaker binding; RNA-MaP array; FMN 200 µM where present
In short: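 Stalled E. coli RNA polymerase produced the designs on Illumina sequencing-chip clusters. SNAP-549-labelled MS2 coat protein was added from 0.7 or 1.5 nM, doubling to 3 µM, without and then with constant ligand, in 100 mM Tris-HCl pH 7.5, 80 mM KCl, 4 mM MgCl2, BSA, DTT, yeast tRNA and Tween-20. The apparent Kd is the median of filtered per-cluster fits of green signal normalised to red-channel RNA signal and control-cluster median Fmax.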

[1] = designed as: ON switch for flavin mononucleotide, no ligand
[2] = ligand present: flavin mononucleotide, designed as: ON switch for flavin mononucleotide
[3] = designed as: OFF switch for flavin mononucleotide, no ligand
[4] = ligand present: flavin mononucleotide, designed as: OFF switch for flavin mononucleotide

Sequence | apparent Kd [1] | apparent Kd [2] | apparent Kd [3] | apparent Kd [4]
CGUGUCGCAUGAGGAUAUGGUCAGCUUUGCUGACCAGAAGGCAUGUCAAUAGACAUGAGGAUCACCCAUGUAGUUAAGACACGA | 592 nM | 39.8 nM |  | 
AGUGUCAUCGAGAAGGCCUCAACAUGAGGAUCACCCAUGUUGCAAAAUGGGAGGAUAUCGAUGAUACAGCUACGUUUCGUAGCA | 15.3 nM | 5.21 nM |  | 
UUUAAUCGAAACAUGAGGAUCACCCAUGUGUUGUAAUUAACAUAGGAUAUUUGUAUACUUUUAUAAGAGAAGGAUGAUAAUACU | 21.2 nM | 15.8 nM |  | 
GUAUUUUAAGUAAGGAUAUGCCUCUGGAAACGGAGGUAGAAGGUACAUGAGGAUCACCCAUGUUUCUCUUUUGG |  |  | 16.3 nM | 20.6 nM
UUUAAUCGAAACAUGAGGAUCACCCAUGUGUUGUAAUUAACAUAGGAUAUUUGUAUGCUUUUGUAAGAGAAGGAUGAUAAUACU | 21.2 nM | 16.1 nM |  | 
GGACAGUCAGGAUAUACAUGAGGAUCACCCAUGUUGAGAUGUGAAAGGGCGGGAGUAGGUAGAAGGGACGAGAG |  |  | 31.3 nM | 27.5 nM
ACAGCGUGAGGAUAUACAUGAGGAUCACCCAUGUGUGGCAGGUUAUCCUGUCAUGAGUGUAGAAGGCACGCUGU |  |  | 30 nM | 90.7 nM
GUCGAAGCUGUACCAGUCGACGGUCAGGAUAUACAUGAGGAUCACCCAUGUGCUAUUGAUACUAUGUAGAAGGGACCCACCGCA |  |  | 10.7 nM | 11.2 nM
UGUGAGUUGAUGUUAGAUAGGAGAACAUGAGGAUCACCCAUGUAGGAUAUUCAAAGACGAAGAUAGAAGAAGGACAUAGGUUUC |  |  | 17.7 nM | 21.5 nM
AACCUAUUACAGAAGGCCAGCUACAUGAGGAUCACCCAUGUCGAGUCAUGGAGGAUAUGUAGUAAUUUACACGCGGGUGAGUAC | 51.6 nM | 6.25 nM |  | 
GUAUCACGAGGAUAUACAUGAGGAUCACCCAUGUAGAAGCCAUGUGGUGCUCAAGUAUGUAGAAGGCGUGCUCC |  |  |  | 33.3 nM
UUGGACGUCGUAGGAUAUGUAGGAUAUUCCUACAUGAGGAUCACCCAUGUUGACAUGGAAGAAGGACAGAAGGGCGAUGUCCAU | 352 nM | 5.27 nM |  | 
GUGGUCUCCGCAGGAUAUGGCUCGGGCACGACACCAGAAGGGCGGACAUGAGGAUCACCCAUGUUCGCGGGUGGGUCCUAAGGA |  |  | 6.39 nM | 7.49 nM
GCCAAUACCGAGGAUAUCCUGAAGCACAUAUCUGGAGAAGGCGGUACAUGAGGAUCACCCAUGUGCUCGUGAGA |  |  | 21.6 nM | 33 nM
UUUUAACAUGAGGAUCACCCAUGUCGUUCAAAUCAAGGAUAUCAAGCGUGUGCACACGCCUGAGAAGGUGAAGCUC | 55.8 nM | 98.9 nM |  | 
CUUAUGUCAGGAUAUCAGUAGUAAAAAAAAAAAAUUACUACUGAGAAGGGACAUGAGGAUCACCCAUGUCCAUU |  |  | 30.9 nM | 31.2 nM
AUCUUGUAAGGAUAUCUGACAAGUGACGAAAGUCACAGUUCAGAGAAGGUACAUGAGGAUCACCCAUGUAGAAC |  |  | 17.6 nM | 20.3 nM
UGACGGAGCUGAGGAUAUAUACAUGAGGAUCACCCAUGUAAGCUCCAGGAAACUGGAGCAAAUGUAUAGAAGGCAGCUCCGUCA |  |  | 30.3 nM | 48 nM
UUUUAGUCAGGAUAUCGUUAAUUUAAUUGUUUGUAUUAGUUCGAGAAGGGACAUGAGGAUCACCCAUGUAUUUU |  |  | 33.5 nM | 43 nM

Sequence | apparent Kd [1] | apparent Kd [2] | apparent Kd [3] | apparent Kd [4]
GUAGCUAGUACAGGAUAUUAGUGCGUGUAGUAUUGAGAAGGGUACAUGAGGAUCACCCAUGUGAUCAAUCACUGUUAAGGUUGC |  |  | 221 nM | 177 nM
GCACAUGGCAUAGGAUAUAGAAGUAUACAUUAUAUAGGUAGUGUCACAACACUAGAAGGAUGAAACAUGAGGAUCACCCAUGUA | 16.2 nM | 12.3 nM |  | 
GAUCAACAUGAGGAUCACCCAUGUGAGGAUAUGAUACUAUGUACUUCGGUACAUAGUAUCAGAAGGCAUAUAAA |  |  | 44.7 nM | 35.2 nM
GUAGAGUAGUGAGGAUAUACGAGUACGAUAGUACGGCGAUCCAUUAAUACAUGAGGAUCACCCAUGUAGAAGGCACUUCUCUAC |  |  | 6.6 nM | 84 nM
CGCUGGUGAGGAUAUGGGUGUGGUUACAUGAGGAUCACCCAUGUGGUGUCGCGCGUGGGUCCAGAAGGCGCGGGUG |  |  | 246 nM | 170 nM
GAGUGGAAGGCCGCUACAUGAGGAUCACCCAUGUGCUAAGCACAGGAUAUCGCGCUAGCCCGGCGCGAGAAGGGUGACGGCCUU | 577 nM | 276 nM |  | 
AGUAUGUUUGAGAAGGUGAAGUGGAAACAUGAGGAUCACCCAUGUAUUAGGAAGCCUGGUUUUGUCAAGGAUAUCGGGUAUACA | 19.8 nM | 16.1 nM |  | 
GCCAUCGCGUGAGGAUAUGCUCCGGUUUCCGGAGCAGAAGGCAUGUCAUAAGACAUGAGGAUCACCCAUGUAGUUAAGAUGGCA | 238 nM | 9.79 nM |  | 
UUUAUAUUCAGAGGAUAUUGAUGUUGUAUUUUACAAGAAGGCUGAUUGUUUUGUAAUGUUAUUAUACAUGAGGAUCACCCAUGU | 22.1 nM | 15.6 nM |  | 
CUCUUGUCAGGAUAUUAUGGACGAUAGCAGGACUACGUCAGUGAGAAGGGACAUGAGGAUCACCCAUGUAAAAU |  |  | 82 nM | 67.2 nM
UCAUUAGCGGGCGGAUCGGUUGGACAUGAGGAUCACCCAUGUAGAAGGACCGGUGGAUUCCGGCGGUAGGAUAUACAUUUGGUG |  |  | 12.7 nM | 19.8 nM
AAACACGAUCGAGGAUAUCAUGCUUACGUCCCGGAUCCAUAAACAUGAGGAUCACCCAUGUGAUAUGAGAAGGCGAUAGUCAUA |  |  | 19.5 nM | 26.9 nM
CUUAUUUUCGAAGGAUAUGGAUACAUGAGGAUCACCCAUGUAUAAAAUGAGAUCUAUUAUAUGAUCCAGAAGGUCGUUGUUUAU |  |  | 33.4 nM | 59.2 nM
GUUCUUCCUGUAAGGAUAUCCAUGUAUCAGUUUAUGGAGAAGGUACAUGAGGAUCACCCAUGUCACCCGCGUUA |  |  | 20.1 nM | 46.1 nM
GCCGUGUUAGGAUAUUAAAGACCUGCGCCGAGCGCAGGAAGUAAGAAGGAACAUGAGGAUCACCCAUGUGUCCG |  |  | 18.1 nM | 16.1 nM
AAAGGACGAGGAUAUACAUGAGGAUCACCCAUGUGUAAAACGUAAUAAAAUAACUUAUGUAGAAGGCGUCCAAA |  |  | 30.6 nM | 216 nM
GCGAUUUUGUAAGGAUAUAUACGAGUUUCAAGUGUAGAAGGUACUUACAUGAGGAUCACCCAUGUAUACAUGGAUAAUAGUCGC | 269 nM | 136 nM |  | 
UUGACGGCAGGAUAUACAUGAGGAUCACCCAUGUAAAUUUUUCGUUUAACUUGAAUGUGUAGAAGGGCCAAAAC |  |  | 22.7 nM | 19.5 nM
